Measurements as given in ChEMBL document CHEMBL4732017, “Discovery, affinity maturation and multimerization of small molecule ligands against human tyrosinase and tyrosinase-related protein 1” (RSC Med Chem, 2021).
Activity calls are given as the source filed them. The calls are words filed in the database; no cut-off is given here.

Key:
[1] = target: T1, Tyrosinase (Homo sapiens) (UniProt P14679); assay: Binding affinity to human tyrosinase at 50 uM at pH 6.8 by enzymatic assay
T1 sequence (whole entry): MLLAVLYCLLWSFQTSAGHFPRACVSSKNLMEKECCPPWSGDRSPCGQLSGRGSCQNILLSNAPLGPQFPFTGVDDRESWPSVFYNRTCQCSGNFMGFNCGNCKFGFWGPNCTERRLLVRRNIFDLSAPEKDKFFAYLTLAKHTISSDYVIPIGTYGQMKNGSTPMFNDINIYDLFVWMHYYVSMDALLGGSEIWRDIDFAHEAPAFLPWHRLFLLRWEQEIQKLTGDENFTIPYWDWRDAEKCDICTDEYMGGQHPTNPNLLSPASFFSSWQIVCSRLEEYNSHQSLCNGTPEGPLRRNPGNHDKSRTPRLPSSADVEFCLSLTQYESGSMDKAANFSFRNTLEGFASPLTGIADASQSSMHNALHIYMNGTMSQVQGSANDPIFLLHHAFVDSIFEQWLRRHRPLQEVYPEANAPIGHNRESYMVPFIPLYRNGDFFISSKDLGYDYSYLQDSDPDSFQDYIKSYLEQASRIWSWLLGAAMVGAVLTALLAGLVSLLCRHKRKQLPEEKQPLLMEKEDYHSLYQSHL
Summary of the method: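 Human tyrosinase intramelanosomal domain (residues 19–456), 200 nM, with 1 mM L-DOPA and 4 mM MBTH in PBS pH 6.8 with 1% DMSO at 25 °C. Dopaquinone-MBTH absorbance at 490–510 nm is recorded over 10 min, in duplicate, and the OD–time slope is taken by linear regression. Single-point tests use a fixed 50 µM inhibitor. IC50 comes from fitting the slope against inhibitor concentration.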

[2] = target: 5,6-dihydroxyindole-2-carboxylic acid oxidase (Homo sapiens) (UniProt P17643); assay: Binding affinity to human tyrosinase related protein 1 up to 10 uM by fluorescence polarization analysis; settings: dose microM <=10
Summary of the method: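 hTYRP1 intramelanosomal domain (residues 25–471) is serially diluted 1:1 and incubated with 50 nM fluorescein-conjugated ligand in PBS pH 7.4. Fluorescence anisotropy is read in triplicate and anisotropy values are fitted against protein concentration.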

[3] = target: 5,6-dihydroxyindole-2-carboxylic acid oxidase (Homo sapiens) (UniProt P17643); assay: Binding affinity to human tyrosinase related protein 1 expressed in mouse B16F10 cells at 10 uM by fluorophore based flow cytometry assay; settings: B16-F10
[4] = target: T1, Tyrosinase (Homo sapiens); assay: Binding affinity to human tyrosinase up to 100 uM by ELISA; settings: dose microM <=100
Summary of the method: (§1)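 Wells are coated overnight at 4 °C with 100 nM hTYR or hTYRP1 in PBS and blocked with 4% milk-PBS for 30–45 min. A serial dilution of fluorescein-ligand conjugate is added for 45 min in the dark. Detection uses 200 nM anti-fluorescein IgG, then protein A-HRP (1:1000), each for 45 min with washes between. Absorbance is read at 450 and 620 nm, and values are fitted.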

[5] = target: 5,6-dihydroxyindole-2-carboxylic acid oxidase (Homo sapiens) (UniProt P17643); assay: Binding affinity to human tyrosinase related protein 1 up to 100 uM by ELISA; settings: dose microM <=100; summary of the method: as §1
[6] = target: T1, Tyrosinase (Homo sapiens); assay: Binding affinity to human tyrosinase expressed in mouse B16F10 cells at 10 uM by fluorophore based flow cytometry assay; settings: B16-F10

Chain of 5,6-dihydroxyindole-2-carboxylic acid oxidase (Homo sapiens) (P17643 whole entry, the tested form may be a part): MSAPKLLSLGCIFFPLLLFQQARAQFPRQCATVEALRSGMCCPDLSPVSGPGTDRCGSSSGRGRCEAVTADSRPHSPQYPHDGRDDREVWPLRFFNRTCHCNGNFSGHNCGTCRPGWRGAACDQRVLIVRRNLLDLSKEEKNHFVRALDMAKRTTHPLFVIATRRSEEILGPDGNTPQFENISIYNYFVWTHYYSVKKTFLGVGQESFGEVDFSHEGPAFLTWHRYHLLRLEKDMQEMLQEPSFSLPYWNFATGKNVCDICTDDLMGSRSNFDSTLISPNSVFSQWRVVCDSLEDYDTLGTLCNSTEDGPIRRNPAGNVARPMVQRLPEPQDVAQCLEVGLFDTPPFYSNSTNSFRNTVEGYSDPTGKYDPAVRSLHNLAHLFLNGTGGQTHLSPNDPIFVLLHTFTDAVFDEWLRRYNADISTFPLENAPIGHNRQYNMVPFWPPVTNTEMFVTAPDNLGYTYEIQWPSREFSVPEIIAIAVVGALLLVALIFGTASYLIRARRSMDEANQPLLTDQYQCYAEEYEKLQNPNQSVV

CN(C)c1ccc(CC(=O)N[C@H](CCC(N)=O)C(=O)NCc2cccc(N3CCOCC3)c2)cc1
Activity [1]: Active

CN(C)c1ccc(CC(=O)N[C@@H](CCC(=O)NCCCCC(NC(=S)Nc2cccc3c2C(=O)OC32c3ccc(O)cc3Oc3cc(O)ccc32)C(=O)O)C(=O)NCc2ccccc2N2CCCC2)cc1 (stereo not given in full)
Activity [2]: Active

CN(C)c1ccc(CC(=O)N[C@H](CCC(N)=O)C(=O)N2CCCN(c3ccc(F)cc3)CC2)cc1
Activity [1]: Active

CN(C)c1ccc(CC(=O)N[C@H](CCC(N)=O)C(=O)NCc2ccccc2N2CCCC2)cc1
Activity [1]: Active

N=C(N)NCCC[C@@H](NC(=O)[C@@H](CC(=O)O)NC(=O)CCCCn1cc(CCCC(=O)Nc2nc(-c3ccc(O)cc3O)cs2)nn1)C(=O)N[C@H](CC(=O)O)C(=O)NCCCCCC(=O)NC(CSC1CC(=O)N(c2ccc3c(c2)C(=O)OC32c3ccc(O)cc3Oc3cc(O)ccc32)C1=O)C(=O)O (single isomer, unassigned)
Activity [3]: Active
Activity [4]: Active
Activity [5]: Active
Activity [6]: Active

CN(C)c1ccc(CC(=O)N[C@@H](CCC(N)=O)C(=O)N2CCCN(c3ccc(F)cc3)CC2)cc1
Activity [1]: Active

CN(C)c1ccc(CC(=O)N[C@H](CCC(=O)NCCCCC(NC(=S)Nc2cccc3c2C(=O)OC32c3ccc(O)cc3Oc3cc(O)ccc32)C(=O)O)C(=O)NCc2ccccc2N2CCCC2)cc1 (stereo not given in full)
Activity [2]: Active

N=C(N)NCCC[C@@H](NC(=O)[C@@H](CC(=O)O)NC(=O)[C@H](CCCCNC(=O)[C@H](CCCCNC(=O)CCCCCNC(=O)CCCCn1cc(CCCC(=O)Nc2nc(-c3ccc(O)cc3O)cs2)nn1)NC(=O)CCCCCNC(=O)CCCCn1cc(CCCC(=O)Nc2nc(-c3ccc(O)cc3O)cs2)nn1)NC(=O)[C@H](CCCCNC(=O)CCCCCNC(=O)CCCCn1cc(CCCC(=O)Nc2nc(-c3ccc(O)cc3O)cs2)nn1)NC(=O)CCCCCNC(=O)CCCCn1cc(CCCC(=O)Nc2nc(-c3ccc(O)cc3O)cs2)nn1)C(=O)N[C@H](CC(=O)O)C(=O)NCCCCCC(=O)N[C@@H](CSC1CC(=O)N(c2ccc3c(c2)C(=O)OC32c3ccc(O)cc3Oc3cc(O)ccc32)C1=O)C(=O)O (stereo not given in full)
Activity [3]: Active
Activity [4]: Active
Activity [5]: Active
Activity [6]: Active

CN(C)c1ccc(CC(=O)N[C@@H](CCC(N)=O)C(=O)NCc2cccc(N3CCOCC3)c2)cc1
Activity [1]: Active

N=C(N)NCCC[C@@H](NC(=O)[C@@H](CC(=O)O)NC(=O)[C@H](CCCCNC(=O)CCCCCNC(=O)CCCCn1cc(CCCC(=O)Nc2nc(-c3ccc(O)cc3O)cs2)nn1)NC(=O)CCCCCNC(=O)CCCCn1cc(CCCC(=O)Nc2nc(-c3ccc(O)cc3O)cs2)nn1)C(=O)N[C@H](CC(=O)O)C(=O)NCCCCCC(=O)NC(CSC1CC(=O)N(c2ccc3c(c2)C(=O)OC32c3ccc(O)cc3Oc3cc(O)ccc32)C1=O)C(=O)O (single isomer, unassigned)
Activity [3]: Active
Activity [4]: Active
Activity [5]: Active
Activity [6]: Active

CN(C)c1ccc(CC(=O)N[C@@H](CCC(N)=O)C(=O)NCc2ccccc2N2CCCC2)cc1
Activity [1]: Active
